# Active and inactive are the calls of the source. The calls are words filed in the database; no cut-off is given here.
# How the values were obtained:
# Bcap37 = experiment: Growth inhibition of human Bcap37 cells after 72 hrs by MTT assay; format: functional, cell-based
# How it was run: (§1)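 Cell lines were grown in RPMI 1640 with 10% fetal bovine serum and plated at 2 × 10³ cells/well. Compounds were taken up in DMSO, diluted in medium, and applied over a 1–100 range for 72 h, with 0.1% DMSO as control. MTT formazan was read at 595 nm. IC50 came from the dose–response curve, from three separate experiments each run in triplicate.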
# PC-3 = experiment: Growth inhibition of human PC3 cells after 72 hrs by MTT assay; format: functional, cell-based; how it was run: as §1
# A-431 = experiment: Growth inhibition of human A431 cells after 72 hrs by MTT assay; format: functional, cell-based; how it was run: as §1
# BGC-823 = experiment: Growth inhibition of human BGC823 cells after 72 hrs by MTT assay; format: functional, cell-based; how it was run: as §1
# [1] = target: Mitogen-activated protein kinase 3 (Homo sapiens) (UniProt P27361); experiment: Inhibition of EGF-induced ERK1 phosphorylation in PC3 cells at 20 uM after 60 mins; format: cell-based; conditions: PC-3
# How it was run: (§2)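 PC3 cells were grown in RPMI 1640 with 10% FBS at 37 °C for 36–48 h, then serum-starved for 24 h. They were pretreated with compound at 20 for 60 min, then stimulated with EGF for 10 min and quenched on ice. Lysates were immunoblotted with anti-phospho-ERK1/2 monoclonal antibody overnight at 4 °C, then secondary antibody for 2–3 h at 25 °C, with ECL detection.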
# [2] = target: Mitogen-activated protein kinase 1 (Homo sapiens) (UniProt P28482); experiment: Inhibition of EGF-induced ERK2 phosphorylation in PC3 cells at 20 uM after 60 mins; format: cell-based; conditions: PC-3; how it was run: as §2
# Chain of Mitogen-activated protein kinase 1 (Homo sapiens) (P28482 whole entry): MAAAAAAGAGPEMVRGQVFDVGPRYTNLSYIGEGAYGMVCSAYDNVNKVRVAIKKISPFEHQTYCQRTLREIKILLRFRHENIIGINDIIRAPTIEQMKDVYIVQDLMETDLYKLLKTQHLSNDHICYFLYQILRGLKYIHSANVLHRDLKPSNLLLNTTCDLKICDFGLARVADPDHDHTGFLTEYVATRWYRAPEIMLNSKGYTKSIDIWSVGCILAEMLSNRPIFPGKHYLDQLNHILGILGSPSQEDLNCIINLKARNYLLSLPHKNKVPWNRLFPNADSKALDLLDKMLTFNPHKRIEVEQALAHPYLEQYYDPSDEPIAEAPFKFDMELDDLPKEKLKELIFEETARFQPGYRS
# Chain of Mitogen-activated protein kinase 3 (Homo sapiens) (P27361 whole entry): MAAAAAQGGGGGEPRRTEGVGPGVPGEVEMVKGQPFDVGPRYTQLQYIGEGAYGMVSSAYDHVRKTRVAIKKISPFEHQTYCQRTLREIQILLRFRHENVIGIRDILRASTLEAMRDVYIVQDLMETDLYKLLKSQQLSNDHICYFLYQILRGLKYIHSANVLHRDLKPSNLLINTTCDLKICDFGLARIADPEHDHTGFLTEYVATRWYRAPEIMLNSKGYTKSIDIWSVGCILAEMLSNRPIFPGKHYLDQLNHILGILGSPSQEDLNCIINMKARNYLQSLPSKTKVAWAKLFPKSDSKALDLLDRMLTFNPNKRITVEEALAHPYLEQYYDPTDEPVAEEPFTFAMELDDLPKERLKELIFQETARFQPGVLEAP
Compound,"IC50 (Bcap37; Homo sapiens, Bcap37, 72 h) [µM]","IC50 (PC-3; Homo sapiens, PC-3, 72 h) [µM]","IC50 (A-431; Homo sapiens, A-431, 72 h) [µM]",IC50 (BGC-823; bgc-823) [µM],"IC50 (BGC-823; Homo sapiens, BGC-823, 72 h) [µM]",IC50 (Bcap37; bcap37) [µM],IC50 (PC-3; pc-3) [µM],IC50 (A-431; a-431) [µM],Activity [1],Activity [2]
COc1cc2c(Nc3cccc(Br)c3)ncnc2c(OC)c1OC [listing 1 of 2 here],12.3,8.9,7.6,5.8,,,,,,
COc1cc2c(Nc3cccc(Cl)c3)ncnc2c(OC)c1OC,21,19,32.1,,19,,,,,
COc1cc2c(Nc3cccc(F)c3)ncnc2c(OC)c1OC [listing 1 of 2 here],21,35.6,29.7,,29.9,,,,,
COc1cc2c(Nc3cccc([N+](=O)[O-])c3)ncnc2c(OC)c1OC,31.1,24.4,37.7,,39,,,,,
COc1cc2c(cc1Nc1ncnc3c(OC)c(OC)c(OC)cc13)oc1ccccc12,8.1,9.8,9,,9.9,,,,,
COc1cc2c(Nc3ccc(F)cc3)ncnc2c(OC)c1OC,28.7,24.5,29,,39.6,,,,,
COc1cc2c(Nc3ccc(Br)cc3Cl)ncnc2c(OC)c1OC,89,21,51.5,,31,,,,,
COc1cc2c(Nc3cccc(Br)c3)ncnc2c(OC)c1OC [listing 2 of 2 here],,,,12.1,,21,12.6,11,,
COc1cc2c(Nc3ccccc3[N+](=O)[O-])ncnc2c(OC)c1OC,29.9,31.2,31,,21,,,,,
COc1cc2c(Nc3ccccc3F)ncnc2c(OC)c1OC,63.2,18.8,72.1,,36.7,,,,,
COc1cc2c(Nc3cccc(F)c3)ncnc2c(OC)c1OC [listing 2 of 2 here],,,,28.9,,22.1,25.3,,,
COc1cc2c(Nc3ccc(O)cc3)ncnc2c(OC)c1OC,45.5,20.1,22.2,,35.4,,,,,
COc1cc2c(N[C@@H](C)c3ccccc3)ncnc2c(OC)c1OC,12.9,10,12,,11.9,,,,,
COc1cc2c(Nc3ccc(Cl)cc3)ncnc2c(OC)c1OC,52.2,31,19,,34.4,,,,,
COc1cc2c(Nc3ccc(Br)cc3)ncnc2c(OC)c1OC,31.2,23.4,42.1,,23.8,,,,,
COc1cc2c(=NCc3ccccc3)[nH]cnc2c(OC)c1OC,65.4,36.7,21.2,,37.7,,,,,
COc1cc2c(N[C@H](C)c3ccccc3)ncnc2c(OC)c1OC,23.2,18.8,21,,12,,,,,
COc1cc2c(Nc3ccc([N+](=O)[O-])cc3)ncnc2c(OC)c1OC,28.9,25.5,45.2,,32.2,,,,,
COc1cc(Nc2ncnc3c(OC)c(OC)c(OC)cc23)cc(OC)c1OC,76.5,30,65.4,,23.1,,,,,
COc1cc2ncnc(Nc3cccc(Br)c3)c2cc1OC,13.7,8.9,,,16.8,,,,Active,Active

# From ChEMBL document CHEMBL1143761, “Synthesis and bioactivities of 6,7,8-trimethoxy-N-aryl-4-aminoquinazoline derivatives” (Bioorg Med Chem, 2007)
